The source of these data is ChEMBL document CHEMBL4732112, “Synthesis and in vitro evaluation of novel spiroketopyrazoles as acetyl-CoA carboxylase inhibitors and potential antitumor agents” (Eur J Med Chem, 2021).

The source made the active and inactive calls. The calls are words filed in the database; no cut-off is given here.

By inhibition is commonly meant the relative decrease from the control value, in per cent. Broadly, the IC50 is the point on the concentration scale where inhibition reaches its midpoint.

Data set [1] has as its system HepG2. The data set is described as follows: Cell cycle arrest in human HepG2 cells assessed as accumulation at G0/G1 phase measured after 48 hrs by propidium iodide staining based flow cytometry. Type of data set: functional. Conditions: dose 1-10 µM. For orientation: Flow cytometry measures light scatter and fluorescence of single cells or particles in a stream.
In data set [2] the target is T1, Acetyl-CoA carboxylase 1 (Homo sapiens, UniProt Q13085). The data set is described as follows: Inhibition of ACC1 in human HepG2 cells assessed as reduction in intracellular malonyl-CoA level at 10 uM measured after 48 hrs by ELISA relative to control. The format is cell-based. The procedure, abridged: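 HepG2 cells plated and exposed to the compound at several concentrations for 48 h. Cells washed with PBS, lysed in 1% Triton X-100 and spun 12000 rpm, 4 °C, 15 min. Malonyl-CoA measured by ELISA kit and triglyceride by GPO-POP kit, each normalised to BCA protein. Reported relative to control, mean ± SD, n=3.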
(In an ELISA, binding on a coated surface is turned into a signal by an enzyme label.)

In data set [3] the target is T1, Acetyl-CoA carboxylase 1. The data set is described as follows: Inhibition of recombinant human C-terminal His-tagged ACC1 (1 to 2383 residues) expressed in baculovirus infected Sf9 insect cells at 5 uM preincubated for 15 mins followed by substrate addition and measured after 60 mins by ADP-glo luminescence assay relative to control. On the technique in general: In ADP-Glo the light output rises with the ADP produced.

Data set [4] concerns HepG2. The data set is described as follows: Antiproliferative activity against human HepG2 cells assessed as cell viability at 0.5 uM measured after 5 days in presence of 25 uM palmitate by MTT assay relative to control. Type of data set: functional. Conditions: HepG2, 120 h, time 5 day, read-out: Activity. The procedure, abridged:
(§1)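 HepG2 treated with 0.5 μM plus 0, 10 or 25 μM palmitate for 1, 3 and 5 days. Palmitate was complexed with 5% fatty-acid-free BSA from a 5 mM solution, then diluted in serum-free DMEM to final concentration. Viability (% control) by MTT. Mean ± SD, n=3.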

The test system of data set [5] is HepG2. The data set is described as follows: Induction of apoptosis in human HepG2 cells assessed as necrotic cells at 5 uM measured after 48 hrs by Annexin V-FITC/propidium iodide staining based flow cytometry (reference value: 0.22%). The format is functional. The gist of the method: (§2)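 HepG2 cells incubated with the stated concentrations for 48 h, harvested, and stained with Annexin V-FITC and propidium iodide protected from light. Viable, early apoptotic, late apoptotic and necrotic fractions quantified by flow cytometry. Mean ± SD, n=3.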

The target in data set [6] is T1, Acetyl-CoA carboxylase 1. The data set is described as follows: Inhibition of recombinant human C-terminal His-tagged ACC1 (1 to 2383 residues) expressed in baculovirus infected Sf9 insect cells at 0.1 uM preincubated for 15 mins followed by substrate addition and measured after 60 mins by ADP-glo luminescence assay relative to control.
For data set [7], the system named is HepG2. The data set is described as follows: Antiproliferative activity against human HepG2 cells assessed as cell viability at 0.5 uM measured after 5 days in presence of 10 uM palmitate by MTT assay relative to control. Type of data set: functional. Particulars: HepG2, 120 h, time 5 day, read-out: Activity. The gist of the method: as §1
In data set [8] the test system is HepG2. The data set is described as follows: Induction of apoptosis in human HepG2 cells assessed as viable cells at 10 uM measured after 48 hrs by Annexin V-FITC/propidium iodide staining based flow cytometry (reference value: 95.6%). Type of data set: functional. Conditions: read-out: Activity. The gist of the method: as §2
Data set [9] relates to HepG2. The data set is described as follows: Antiproliferative activity against human HepG2 cells assessed as cell growth inhibition at 10 uM after 72 hrs by MTT assay relative to control. Type of data set: functional. Conditions: read-out: GI. The procedure, abridged: (§3)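 Cells were DMEM/10% FBS cultures at 37 °C, 5% CO2, seeded at 3×10^3 per well and exposed for 72 h after 24 h attachment. Read-out was MTT with formazan in DMSO and absorbance at 550 nm, expressed as inhibition rate versus control.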

The test system of data set [10] is HepG2. The data set is described as follows: Cell cycle arrest in human HepG2 cells assessed as accumulation at S phase at 5 uM measured after 48 hrs by propidium iodide staining based flow cytometry (reference value: 30.18%). Type of data set: functional.
Data set [11] relates to HepG2. The data set is described as follows: Induction of apoptosis in human HepG2 cells assessed as viable cells at 1 uM measured after 48 hrs by Annexin V-FITC/propidium iodide staining based flow cytometry (reference value: 95.6%). The format is functional. Conditions: read-out: Activity. The procedure, abridged: as §2
The test system of data set [12] is HepG2. The data set is described as follows: Cell cycle arrest in human HepG2 cells assessed as accumulation at S phase at 1 uM measured after 48 hrs by propidium iodide staining based flow cytometry (reference value: 30.18%). Type of data set: functional.
Data set [13] can be described thus: Cytotoxicity against HUVEC assessed as cell viability at 100 uM after 72 hrs by MTT assay relative to control. Particulars: human, HUVEC cells, read-out: Activity. The format is cell-based. The gist of the method: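 HUVEC kept in RPMI 1640 with 10% FBS at 37 °C, 5% CO2. Seeded at 3×10^3 per well and treated at 100 µM for 72 h after 24 h attachment. Viability by MTT with absorbance at 550 nm, as percent of control. Mean ± SD, n=3.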

Data set [14] has as its system HepG2. The data set is described as follows: Induction of apoptosis in human HepG2 cells assessed as necrotic cells at 1 uM measured after 48 hrs by Annexin V-FITC/propidium iodide staining based flow cytometry (reference value: 0.22%). Type of data set: functional. The gist of the method:
as §2

The test system of data set [15] is HepG2. The data set is described as follows: Cell cycle arrest in human HepG2 cells assessed as accumulation at G2/M phase at 10 uM measured after 48 hrs by propidium iodide staining based flow cytometry (reference value: 13.58%). Type of data set: functional.
Data set [16] has as its system HepG2. The data set is described as follows: Induction of apoptosis in human HepG2 cells assessed as nuclear fragmentation at 1 to 10 uM measured after 48 hrs by Hoechst 33258 staining based fluorescence microscopic analysis. The format is functional, cell-based. Particulars: dose 1-10 µM. The procedure, abridged:
(§4)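 HepG2 cells exposed to varying concentrations for 48 h in 6-well plates. Stained with Hoechst 33258 in the dark for 20 min, then nuclear morphology inspected by fluorescence microscopy.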

For data set [17], the system named is HepG2. The data set is described as follows: Cell cycle arrest in human HepG2 cells assessed as accumulation at G2/M phase at 5 uM measured after 48 hrs by propidium iodide staining based flow cytometry (reference value: 13.58%). The format is functional.
The subject of data set [18] is HepG2. The data set is described as follows: Antiproliferative activity against human HepG2 cells assessed as combination index at 1.4 uM measured after 72 hrs in presence of 2.8 uM doxorubicin by MTT assay. The format is functional.
Another data set concerns A549. The data set is described as follows: Antiproliferative activity against human A549 cells assessed as cell growth inhibition at 10 uM after 72 hrs by MTT assay relative to control. Conditions: read-out: GI. Type of data set: functional. The procedure, abridged:
as §3

The subject of data set [19] is HepG2. The data set is described as follows: Induction of apoptosis in human HepG2 cells assessed as chromatin shrinkage at 1 to 10 uM measured after 48 hrs by Hoechst 33258 staining based fluorescence microscopic analysis. The format is functional, cell-based. Conditions: dose 1-10 µM. The procedure, abridged:
as §4

In data set [20] the test system is HepG2. The data set is described as follows: Induction of apoptosis in human HepG2 cells assessed as increase in early apoptotic cells measured after 48 hrs by Annexin V-FITC/propidium iodide staining based flow cytometry. Conditions: dose 1-10 µM. The format is functional, cell-based. The procedure, abridged:
as §2

Data set [21] deals with HepG2. The data set is described as follows: Induction of apoptosis in human HepG2 cells assessed as viable cells at 5 uM measured after 48 hrs by Annexin V-FITC/propidium iodide staining based flow cytometry (reference value: 95.6%). The format is functional. Particulars: read-out: Activity.
The test system of the next data set is MDA-MB-231. The data set is described as follows: Antiproliferative activity against human MDA-MB-231 cells assessed as cell growth inhibition after 72 hrs by MTT assay. The format is functional, cell-based. Conditions: MDA-MB-231, 72 h. The procedure, abridged:
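HepG2, A549 or MDA-MB-231 cells grown in DMEM with 10% FBS and penicillin/streptomycin at 37 °C, 5% CO2. Seeded at 3×10^3 per well, left 24 h, then exposed to a range of concentrations for 72 h. MTT added for 4 h, formazan dissolved in DMSO, absorbance read at 550 nm. Mean ± SD, n=3.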

The subject of data set [22] is HepG2. The data set is described as follows: Cell cycle arrest in human HepG2 cells assessed as reduction in cyclin D1 expression measured after 48 hrs by Western blot analysis. The format is functional, cell-based. Conditions: dose 1-10 µM. The procedure, abridged: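 HepG2 cells treated for 48 h and lysed. Lysates cleared at 12000 rpm for 15 min and protein measured by BCA. Run on SDS-PAGE, transferred to PVDF, blocked in 5% BSA, primary antibody at 4 °C overnight, then DyLight 800 secondary. Infrared imaging and densitometry against β-actin. Mean ± SD, n=3.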

For the molecule `CC(C)(C)n1cc2c(n1)C(=O)CC1(CCN(C(=O)c3cc(-c4ccncc4)nc4ccccc34)CC1)O2`, the Activity result with HepG2 [1] is “Dose-dependent effect”; in the data set on HepG2 [5], 3.72%; in the data set on HepG2 [10] it was 14.71%; in the data set on HepG2 [12], 21.46%; in the data set on HepG2 [14], 3.61%; in the data set with HepG2 [15] it was 4.9%. Further, the figures for the Activity in the data set with HepG2 [17], with HepG2 [20] and in the data set with HepG2 [22] were 6.46%, “Dose-dependent effect” and “Dose-dependent effect”, respectively. Moreover, the inhibition at Acetyl-CoA carboxylase 1 [2] is 31.4%; at Acetyl-CoA carboxylase 1 [3], 100%; on Acetyl-CoA carboxylase 1 [6], 86.2%. The viability at 0.5 µM with HepG2 [4] worked out at 87.1%; in the data set on HepG2 [7], 68.9%. Also, the viability at 10 µM in the data set on HepG2 [8] is 12.2%. The inhibition of growth at 10 µM with HepG2 [9] amounted to 80.1%; in the data set with A549, 79.3%. In addition, the viability at 1 µM with HepG2 [11] turned out to be 72.1%. The viability at 72 h, 100 µM in [13] came to 95.2%. The outcome in the data set on HepG2 [16] and with HepG2 [19] was Active. Besides, the CI in the data set with HepG2 [18] was determined as 0.366. Moreover, the viability at 5 µM with HepG2 [21] was found to be 44.8%. In the data set on MDA-MB-231, the IC50 turned out to be 1.65 µM.
